Source: article PMC9753537 (ACS Omega, 2022)

Target: urease (Canavalia ensiformis, UniProt P07374)
Assay: In vitro urease inhibition assay
Format: biochemical
Summary of the method: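 Enzyme preincubated with test compound in phosphate buffer (pH 6.8) for 10 min at 37 °C, then phenol and alkali reagents added. Absorbance read at 625 nm, with thiourea as the standard inhibitor. Percent inhibition calculated from absorbance, run in triplicate.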

Chain of urease (P07374 whole entry, looked up): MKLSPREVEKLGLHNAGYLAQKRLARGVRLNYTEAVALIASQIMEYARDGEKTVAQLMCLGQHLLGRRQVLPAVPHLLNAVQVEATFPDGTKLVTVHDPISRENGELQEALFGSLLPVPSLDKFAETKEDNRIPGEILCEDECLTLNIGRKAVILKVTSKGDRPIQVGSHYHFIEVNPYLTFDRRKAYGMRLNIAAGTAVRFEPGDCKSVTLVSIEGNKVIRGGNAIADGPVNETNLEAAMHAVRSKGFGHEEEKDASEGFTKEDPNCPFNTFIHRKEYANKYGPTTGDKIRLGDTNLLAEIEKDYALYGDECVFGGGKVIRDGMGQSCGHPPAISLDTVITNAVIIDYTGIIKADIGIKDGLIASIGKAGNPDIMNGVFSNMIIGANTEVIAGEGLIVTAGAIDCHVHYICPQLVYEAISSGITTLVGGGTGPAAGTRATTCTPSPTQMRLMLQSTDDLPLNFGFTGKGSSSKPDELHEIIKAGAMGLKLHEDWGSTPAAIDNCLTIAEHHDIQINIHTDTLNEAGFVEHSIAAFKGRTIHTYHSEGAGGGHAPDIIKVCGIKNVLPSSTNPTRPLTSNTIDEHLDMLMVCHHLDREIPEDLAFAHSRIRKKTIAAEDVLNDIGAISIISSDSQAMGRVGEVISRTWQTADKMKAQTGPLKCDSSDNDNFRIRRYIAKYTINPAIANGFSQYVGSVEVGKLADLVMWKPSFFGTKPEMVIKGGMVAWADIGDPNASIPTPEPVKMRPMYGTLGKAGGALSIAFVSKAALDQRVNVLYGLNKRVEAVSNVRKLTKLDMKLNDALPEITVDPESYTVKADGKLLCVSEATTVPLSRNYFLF

Structure (SMILES)	IC50
COc1cc(C=NNC(=O)C(C)c2ccc(-c3ccccc3)c(F)c2)ccc1F (stereo not drawn) [Compound 12, N′-(4-Fluoro-3-methoxybenzylidene)-2-(2-fluoro-[1,1′-biphenyl]-4-yl)propanehydrazide]	56.1 ± 4.89 µM
COc1ccc(OC)c(C=NNC(=O)C(C)c2ccc(-c3ccccc3)c(F)c2)c1 (stereo not drawn) [Compound 24, N′-(2,5-Dimethoxybenzylidene)-2-(2-fluoro-[1,1′-biphenyl]-4-yl)propanehydrazide]	79.2 ± 7.94 µM
COc1ccc(Br)cc1C=NNC(=O)C(C)c1ccc(-c2ccccc2)c(F)c1 (stereo not drawn) [Compound 8, N′-(5-Bromo-2-methoxybenzylidene)-2-(2-fluoro-[1,1′-biphenyl]-4-yl)propanehydrazide]	58.3 ± 3.34 µM
COc1ccc(C=NNC(=O)C(C)c2ccc(-c3ccccc3)c(F)c2)c(OC)c1OC (stereo not drawn) [Compound 9, 2-(2-Fluoro-[1,1′-biphenyl]-4-yl)-N′-(2,3,4-trimethoxybenzylidene)propanehydrazide]	55.8 ± 3.04 µM
CC(C(=O)NN=Cc1ccc(-c2ccccc2)c(F)c1)c1ccc(-c2ccccc2)c(F)c1 (stereo not drawn) [Compound 28, 2-(2-Fluoro-[1,1′-biphenyl]-4-yl)-N′-((2-fluoro-[1,1′-biphenyl]-4-yl)methylene)propanehydrazide]	58.5 ± 4.28 µM
CC(C(=O)NN=Cc1ccc(Br)cc1)c1ccc(-c2ccccc2)c(F)c1 (stereo not drawn) [Compound 20, N′-(4-Bromobenzylidene)-2-(2-fluoro-[1,1′-biphenyl]-4-yl)propanehydrazide]	58.8 ± 3.99 µM
Cc1ccc(C=NNC(=O)C(C)c2ccc(-c3ccccc3)c(F)c2)s1 (stereo not drawn) [Compound 29, 2-(2-Fluoro-[1,1′-biphenyl]-4-yl)-N′-((5-methylthiophen-2-yl)methylene)propanehydrazide]	57.5 ± 4.27 µM
COc1ccc(C=NNC(=O)C(C)c2ccc(-c3ccccc3)c(F)c2)c(F)c1 (stereo not drawn) [Compound 21, N′-(2-Fluoro-4-methoxybenzylidene)-2-(2-fluoro-[1,1′-biphenyl]-4-yl)propanehydrazide]	89.7 ± 8.35 µM
CCOc1cc(C=NNC(=O)C(C)c2ccc(-c3ccccc3)c(F)c2)ccc1OC (stereo not drawn) [Compound 13, N′-(3-Ethoxy-4-methoxybenzylidene)-2-(2-fluoro-[1,1′-biphenyl]-4-yl)propanehydrazide]	81 ± 8.43 µM
COc1cc(C=NNC(=O)C(C)c2ccc(-c3ccccc3)c(F)c2)cc(OC)c1Br (stereo not drawn) [Compound 22, N′-(4-Bromo-3,5-dimethoxybenzylidene)-2-(2-fluoro-[1,1′-biphenyl]-4-yl)propanehydrazide]	90.7 ± 7.71 µM
CSc1ccc(C=NNC(=O)C(C)c2ccc(-c3ccccc3)c(F)c2)cc1 (stereo not drawn) [Compound 26, 2-(2-Fluoro-[1,1′-biphenyl]-4-yl)-N′-(4-(methylthio)benzylidene)propanehydrazide]	78 ± 7.63 µM
CC(C(=O)NN=Cc1ccc(Br)cc1F)c1ccc(-c2ccccc2)c(F)c1 (stereo not drawn) [Compound 23, N′-(4-Bromo-2-fluorobenzylidene)-2-(2-fluoro-[1,1′-biphenyl]-4-yl)propanehydrazide]	86.9 ± 8.71 µM
CC(C(=O)NN=Cc1cccc(C(F)(F)F)c1)c1ccc(-c2ccccc2)c(F)c1 (stereo not drawn) [Compound 25, 2-(2-Fluoro-[1,1′-biphenyl]-4-yl)-N′-(3-(trifluoromethyl)benzylidene)propanehydrazide]	59.5 ± 4.28 µM
CC(C(=O)NN=Cc1ccc(O)c(Br)c1)c1ccc(-c2ccccc2)c(F)c1 (stereo not drawn) [Compound 27, N′-(3-Bromo-4-hydroxybenzylidene)-2-(2-fluoro-[1,1′-biphenyl]-4-yl)propanehydrazide]	80 ± 8.61 µM

The next lines start with the values.

IC50	Structure (SMILES)
25.1 ± 1.13 µM	CC(C(=O)NN=Cc1ccc(O)c(O)c1O)c1ccc(-c2ccccc2)c(F)c1 (stereo not drawn) [Compound 5, 2-(2-Fluoro-[1,1′-biphenyl]-4-yl)-N′-(2,3,4-trihydroxybenzylidene)propanehydrazide]
18.9 ± 0.61 µM	CC(C(=O)NN=Cc1cccc(O)c1O)c1ccc(-c2ccccc2)c(F)c1 (stereo not drawn) [Compound 30, N′-(2,3-Dihydroxybenzylidene)-2-(2-fluoro-[1,1′-biphenyl]-4-yl)propanehydrazide]
50.7 ± 5.17 µM	CC(C(=O)NN=Cc1cc([N+](=O)[O-])ccc1Cl)c1ccc(-c2ccccc2)c(F)c1 (stereo not drawn) [Compound 10, N′-(2-Chloro-5-nitrobenzylidene)-2-(2-fluoro-[1,1′-biphenyl]-4-yl)propanehydrazide]
28.6 ± 1.73 µM	CC(C(=O)N/N=C/c1ccc([N+](=O)[O-])cc1)c1ccc(-c2ccccc2)c(F)c1 (stereo not drawn) [Compound 15, (E)-2-(2-Fluoro-[1,1′-biphenyl]-4-yl)-N′-(4-nitrobenzylidene)propanehydrazide]
26.5 ± 0.44 µM	COc1cc(C=NNC(=O)C(C)c2ccc(-c3ccccc3)c(F)c2)ccc1Oc1ccccc1 (stereo not drawn) [Compound 18, 2-(2-Fluoro-[1,1′-biphenyl]-4-yl)-N′-(3-methoxy-4-phenoxybenzylidene)propanehydrazide]
55.7 ± 3.71 µM	COc1cccc(OC)c1C=NNC(=O)C(C)c1ccc(-c2ccccc2)c(F)c1 (stereo not drawn) [Compound 14, N′-(2,6-Dimethoxybenzylidene)-2-(2-fluoro-[1,1′-biphenyl]-4-yl)propanehydrazide]
53.7 ± 3.82 µM	CC(C(=O)NN=Cc1ccccc1N)c1ccc(-c2ccccc2)c(F)c1 (stereo not drawn) [Compound 6, N′-(2-Aminobenzylidene)-2-(2-fluoro-[1,1′-biphenyl]-4-yl)propanehydrazide]
55.7 ± 3.82 µM	COc1ccc(/C=N/NC(=O)C(C)c2ccc(-c3ccccc3)c(F)c2)c(Cl)c1OC (stereo not drawn) [Compound 16, (E)-N′-(2-Chloro-3,4-dimethoxybenzylidene)-2-(2-fluoro-[1,1′-biphenyl]-4-yl)propanehydrazide]
29.2 ± 1.12 µM	CC(C(=O)NN=Cc1cccc([N+](=O)[O-])c1)c1ccc(-c2ccccc2)c(F)c1 (stereo not drawn) [Compound 7, 2-(2-Fluoro-[1,1′-biphenyl]-4-yl)-N′-(3-nitrobenzylidene)propanehydrazide]
55.7 ± 3.82 µM	COc1ccccc1C=NNC(=O)C(C)c1ccc(-c2ccccc2)c(F)c1 (stereo not drawn) [Compound 19, 2-(2-Fluoro-[1,1′-biphenyl]-4-yl)-N′-(2-methoxybenzylidene)propanehydrazide]
52.7 ± 3.56 µM	CCOc1ccc(C=NNC(=O)C(C)c2ccc(-c3ccccc3)c(F)c2)c(OC)c1 (stereo not drawn) [Compound 11, N′-(4-Ethoxy-2-methoxybenzylidene)-2-(2-fluoro-[1,1′-biphenyl]-4-yl)propanehydrazide]
53.7 ± 3.81 µM	CC(C(=O)NN=Cc1cccc2ccccc12)c1ccc(-c2ccccc2)c(F)c1 (stereo not drawn) [Compound 4, 2-(2-Fluoro-[1,1′-biphenyl]-4-yl)-N′-(naphthalen-1-ylmethylene)propanehydrazide]
28.1 ± 1.26 µM	CC(C(=O)NN=Cc1ccccc1[N+](=O)[O-])c1ccc(-c2ccccc2)c(F)c1 (stereo not drawn) [Compound 31, N′-(2-Nitrobenzylidene)-2-(2-fluoro-[1,1′-biphenyl]-4-yl)propanehydrazide]
